{"source": "ChEMBL document CHEMBL1139475", "about": "“Structural, mutagenic, and kinetic analysis of the binding of substrates and inhibitors of human phenylethanolamine N-methyltransferase” (J Med Chem, 2005)", "key": {"[1]": {"target": "T1, Phenylethanolamine N-methyltransferase (Homo sapiens, UniProt P11086)", "T1 sequence (P11086 whole entry)": "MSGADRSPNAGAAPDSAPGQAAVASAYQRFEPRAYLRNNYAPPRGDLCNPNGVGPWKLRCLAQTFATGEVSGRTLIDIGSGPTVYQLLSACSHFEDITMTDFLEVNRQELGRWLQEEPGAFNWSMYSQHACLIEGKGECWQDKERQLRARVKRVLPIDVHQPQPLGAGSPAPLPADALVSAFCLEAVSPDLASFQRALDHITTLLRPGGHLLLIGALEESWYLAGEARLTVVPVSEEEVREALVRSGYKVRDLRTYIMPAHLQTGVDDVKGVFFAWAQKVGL", "assay": "Binding affinity to human free PNMT"}, "[2]": {"assay": "Binding affinity to human PNMT-S-adenosyl-L-methionine complex"}, "[3]": {"target": "Phenylethanolamine N-methyltransferase (Homo sapiens, UniProt P11086, K57A)", "assay": "(§1) Activity of human PNMT K57A mutant assessed as phenylethanolamine methylation", "outline": "(§2)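 C-terminally His6-tagged human PNMT mutants made by site-directed mutagenesis, expressed in E. coli BL21(DE3)-pLysS, and purified by Ni affinity then gel filtration. Steady-state kinetics used 50 mM potassium phosphate pH 8.0 with [3H]-AdoMet and phenylethanolamine, each varied between 0.3 and 3 × Km. Incubation was 30 min at 30 °C, quenched with borate pH 10, extracted into toluene/isoamyl alcohol, and counted by scintillation.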"}, "[4]": {"target": "Phenylethanolamine N-methyltransferase (Homo sapiens, UniProt P11086, E219A)", "assay": "(§3) Activity of human PNMT E219A mutant assessed as phenylethanolamine methylation", "outline": "as §2"}, "[5]": {"target": "T1, Phenylethanolamine N-methyltransferase", "assay": "Activity of human wild type PNMT assessed as phenylethanolamine methylation"}, "[6]": {"target": "Phenylethanolamine N-methyltransferase (Homo sapiens, UniProt P11086, V53A)", "assay": "(§4) Activity of human PNMT V53A mutant assessed as phenylethanolamine methylation", "outline": "as §2"}, "[7]": {"target": "Phenylethanolamine N-methyltransferase (Homo sapiens, UniProt P11086, D267A)", "assay": "Activity of human PNMT D267A mutant assessed as phenylethanolamine methylation"}, "[8]": {"target": "Phenylethanolamine N-methyltransferase (Homo sapiens, UniProt P11086, D267N)", "assay": "(§5) Activity of human PNMT D267N mutant assessed as phenylethanolamine methylation", "outline": "as §2"}, "[9]": {"substrate": "C[S+](CC[C@H](N)C(=O)[O-])C[C@H]1O[C@@H](n2cnc3c(N)ncnc32)[C@H](O)[C@@H]1O", "assay": "as §4", "outline": "as §2"}, "[10]": {"substrate": "NCC(O)c1ccc(Cl)c(Cl)c1", "assay": "as §4", "outline": "as §2"}, "[11]": {"substrate": "C[S+](CC[C@H](N)C(=O)[O-])C[C@H]1O[C@@H](n2cnc3c(N)ncnc32)[C@H](O)[C@@H]1O", "settings": "Homo sapiens"}, "[12]": {"substrate": "NCC(O)c1ccc(Cl)c(Cl)c1", "settings": "Homo sapiens"}, "[13]": {"substrate": "C[S+](CC[C@H](N)C(=O)[O-])C[C@H]1O[C@@H](n2cnc3c(N)ncnc32)[C@H](O)[C@@H]1O", "assay": "as §1", "outline": "as §2"}, "[14]": {"substrate": "NCC(O)c1ccc(Cl)c(Cl)c1", "assay": "as §1", "outline": "as §2"}, "[15]": {"substrate": "C[S+](CC[C@H](N)C(=O)[O-])C[C@H]1O[C@@H](n2cnc3c(N)ncnc32)[C@H](O)[C@@H]1O", "assay": "as §3", "outline": "as §2"}, "[16]": {"substrate": "NCC(O)c1ccc(Cl)c(Cl)c1", "assay": "as §3", "outline": "as §2"}, "[17]": {"substrate": "C[S+](CC[C@H](N)C(=O)[O-])C[C@H]1O[C@@H](n2cnc3c(N)ncnc32)[C@H](O)[C@@H]1O", "settings": "Homo sapiens", "remark": "listed apart in the source"}, "[18]": {"substrate": "NCC(O)c1ccc(Cl)c(Cl)c1", "settings": "Homo sapiens", "remark": "listed apart in the source"}, "[19]": {"substrate": "C[S+](CC[C@H](N)C(=O)[O-])C[C@H]1O[C@@H](n2cnc3c(N)ncnc32)[C@H](O)[C@@H]1O", "assay": "as §5", "outline": "as §2"}, "[20]": {"substrate": "NCC(O)c1ccc(Cl)c(Cl)c1", "assay": "as §5", "outline": "as §2"}}, "data": [{"molecule": "CC(N)c1cccc(Cl)c1Cl", "note": "(stereo not given)", "values": [{"measurement": "Ki", "setting": "[1]", "value": 1.33, "unit": "µM"}, {"measurement": "Ki", "setting": "[2]", "value": 0.072, "unit": "µM"}]}, {"molecule": "C[S+](CC[C@H](N)C(=O)[O-])C[C@H]1O[C@@H](n2cnc3c(N)ncnc32)[C@H](O)[C@@H]1O", "note": "(stereo not given in full) [ADEMETIONINE]", "values": [{"measurement": "Kd", "setting": "[3]", "value": 10.7, "unit": "µM"}, {"measurement": "Kd", "setting": "[4]", "value": 7.5, "unit": "µM"}, {"measurement": "Kd", "setting": "[5]", "value": 4.8, "unit": "µM"}, {"measurement": "Kd", "setting": "[6]", "value": 7.1, "unit": "µM"}, {"measurement": "Kd", "setting": "[7]", "value": 11, "unit": "µM"}, {"measurement": "Kd", "setting": "[8]", "value": 7.5, "unit": "µM"}]}, {"molecule": "Phenylethanolamine N-methyltransferase (Homo sapiens), P11086 V53A (protein) MSGADRSPNAGAAPDSAPGQAAVASAYQRFEPRAYLRNNYAPPRGDLCNPNGAGPWKLRCLAQTFATGEVSGRTLIDIGSGPTVYQLLSACSHFEDITMTDFLEVNRQELGRWLQEEPGAFNWSMYSQHACLIEGKGECWQDKERQLRARVKRVLPIDVHQPQPLGAGSPAPLPADALVSAFCLEAVSPDLASFQRALDHITTLLRPGGHLLLIGALEESWYLAGEARLTVVPVSEEEVREALVRSGYKVRDLRTYIMPAHLQTGVDDVKGVFFAWAQKVGL", "values": [{"measurement": "Km", "setting": "[9]", "value": 9.6, "unit": "µM"}, {"measurement": "Km", "setting": "[10]", "value": 1630, "unit": "µM"}]}, {"molecule": "Phenylethanolamine N-methyltransferase (Homo sapiens), P11086 (protein) MSGADRSPNAGAAPDSAPGQAAVASAYQRFEPRAYLRNNYAPPRGDLCNPNGVGPWKLRCLAQTFATGEVSGRTLIDIGSGPTVYQLLSACSHFEDITMTDFLEVNRQELGRWLQEEPGAFNWSMYSQHACLIEGKGECWQDKERQLRARVKRVLPIDVHQPQPLGAGSPAPLPADALVSAFCLEAVSPDLASFQRALDHITTLLRPGGHLLLIGALEESWYLAGEARLTVVPVSEEEVREALVRSGYKVRDLRTYIMPAHLQTGVDDVKGVFFAWAQKVGL", "values": [{"measurement": "Km", "setting": "[11]", "value": 1.2, "unit": "µM"}, {"measurement": "Km", "setting": "[12]", "value": 100, "unit": "µM"}]}, {"molecule": "Phenylethanolamine N-methyltransferase (Homo sapiens), P11086 K57A (protein) MSGADRSPNAGAAPDSAPGQAAVASAYQRFEPRAYLRNNYAPPRGDLCNPNGVGPWALRCLAQTFATGEVSGRTLIDIGSGPTVYQLLSACSHFEDITMTDFLEVNRQELGRWLQEEPGAFNWSMYSQHACLIEGKGECWQDKERQLRARVKRVLPIDVHQPQPLGAGSPAPLPADALVSAFCLEAVSPDLASFQRALDHITTLLRPGGHLLLIGALEESWYLAGEARLTVVPVSEEEVREALVRSGYKVRDLRTYIMPAHLQTGVDDVKGVFFAWAQKVGL", "values": [{"measurement": "Km", "setting": "[13]", "value": 11.7, "unit": "µM"}, {"measurement": "Km", "setting": "[14]", "value": 1310, "unit": "µM"}]}, {"molecule": "Phenylethanolamine N-methyltransferase (Homo sapiens), P11086 E219A (protein) MSGADRSPNAGAAPDSAPGQAAVASAYQRFEPRAYLRNNYAPPRGDLCNPNGVGPWKLRCLAQTFATGEVSGRTLIDIGSGPTVYQLLSACSHFEDITMTDFLEVNRQELGRWLQEEPGAFNWSMYSQHACLIEGKGECWQDKERQLRARVKRVLPIDVHQPQPLGAGSPAPLPADALVSAFCLEAVSPDLASFQRALDHITTLLRPGGHLLLIGALEASWYLAGEARLTVVPVSEEEVREALVRSGYKVRDLRTYIMPAHLQTGVDDVKGVFFAWAQKVGL", "values": [{"measurement": "Km", "setting": "[15]", "value": 7.1, "unit": "µM"}, {"measurement": "Km", "setting": "[16]", "value": 580, "unit": "µM"}]}, {"molecule": "Phenylethanolamine N-methyltransferase (Homo sapiens), P11086 D267A (protein) MSGADRSPNAGAAPDSAPGQAAVASAYQRFEPRAYLRNNYAPPRGDLCNPNGVGPWKLRCLAQTFATGEVSGRTLIDIGSGPTVYQLLSACSHFEDITMTDFLEVNRQELGRWLQEEPGAFNWSMYSQHACLIEGKGECWQDKERQLRARVKRVLPIDVHQPQPLGAGSPAPLPADALVSAFCLEAVSPDLASFQRALDHITTLLRPGGHLLLIGALEESWYLAGEARLTVVPVSEEEVREALVRSGYKVRDLRTYIMPAHLQTGVADVKGVFFAWAQKVGL", "values": [{"measurement": "Km", "setting": "[17]", "value": 2.4, "unit": "µM"}, {"measurement": "Km", "setting": "[18]", "value": 2050, "unit": "µM"}]}, {"molecule": "Phenylethanolamine N-methyltransferase (Homo sapiens), P11086 D267N (protein) MSGADRSPNAGAAPDSAPGQAAVASAYQRFEPRAYLRNNYAPPRGDLCNPNGVGPWKLRCLAQTFATGEVSGRTLIDIGSGPTVYQLLSACSHFEDITMTDFLEVNRQELGRWLQEEPGAFNWSMYSQHACLIEGKGECWQDKERQLRARVKRVLPIDVHQPQPLGAGSPAPLPADALVSAFCLEAVSPDLASFQRALDHITTLLRPGGHLLLIGALEESWYLAGEARLTVVPVSEEEVREALVRSGYKVRDLRTYIMPAHLQTGVNDVKGVFFAWAQKVGL", "values": [{"measurement": "Km", "setting": "[19]", "value": 7.1, "unit": "µM"}, {"measurement": "Km", "setting": "[20]", "value": 1640, "unit": "µM"}]}]}
